Test results published in ChEMBL document CHEMBL2046406 (J Med Chem, 2012).
Calls of active or inactive are those of the source. No cut-off for these calls is given here.

How the values were obtained:
[1] = biological target: T1, Mu-type opioid receptor (Homo sapiens, UniProt P35372); assay: biochemical; assay type: cell-based, CHO
[2] = biological target: T2, Delta-type opioid receptor (Homo sapiens, UniProt P41143); assay: Displacement of [3H]-naltrindole from human delta opioid receptor expressed in CHO cells after 3 hrs by scintillation counting; assay type: cell-based
T2 sequence (P41143 whole entry): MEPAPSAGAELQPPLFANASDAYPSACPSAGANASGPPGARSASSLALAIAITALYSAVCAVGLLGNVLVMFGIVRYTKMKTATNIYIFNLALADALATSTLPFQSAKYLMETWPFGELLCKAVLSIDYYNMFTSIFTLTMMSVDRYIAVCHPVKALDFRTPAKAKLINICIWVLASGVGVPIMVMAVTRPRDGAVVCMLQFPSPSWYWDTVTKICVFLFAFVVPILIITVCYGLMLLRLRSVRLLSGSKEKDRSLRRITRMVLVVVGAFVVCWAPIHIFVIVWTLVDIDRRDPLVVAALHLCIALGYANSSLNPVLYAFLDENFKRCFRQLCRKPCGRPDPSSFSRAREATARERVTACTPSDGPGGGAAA
Outline: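 CHO membranes expressing human KOR or DOR incubated with radioligand and 12 compound concentrations in 1 mL 50 mM Tris-HCl, pH 7.5, at 25 °C. […] Nonspecific binding with 10 μM naloxone. Three experiments in triplicate.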

[3] = species on record: Homo sapiens; assay: Selectivity index, ratio of inhibition of human delta opioid receptor to inhibition of human kappa opioid receptor
[4] = species on record: Homo sapiens; assay: Selectivity index, ratio of inhibition of human kappa opioid receptor to inhibition of human mu opioid receptor
[5] = biological target: T3, Kappa-type opioid receptor (Homo sapiens, UniProt P41145); assay: biochemical; assay type: cell-based, CHO
T3 sequence (P41145 whole entry): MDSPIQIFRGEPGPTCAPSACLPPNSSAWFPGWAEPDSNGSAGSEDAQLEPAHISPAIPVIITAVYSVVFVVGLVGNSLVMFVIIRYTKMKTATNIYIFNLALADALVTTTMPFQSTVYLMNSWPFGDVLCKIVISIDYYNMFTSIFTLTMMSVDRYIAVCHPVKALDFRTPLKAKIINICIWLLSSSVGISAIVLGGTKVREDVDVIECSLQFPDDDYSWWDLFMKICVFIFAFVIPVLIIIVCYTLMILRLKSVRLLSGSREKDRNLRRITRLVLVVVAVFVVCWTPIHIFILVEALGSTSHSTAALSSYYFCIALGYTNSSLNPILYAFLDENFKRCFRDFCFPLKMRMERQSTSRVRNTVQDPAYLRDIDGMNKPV

[6] = biological target: T1, Mu-type opioid receptor; assay: Antagonist activity at human mu opioid receptor expressed in CHO cells assessed as inhibition of DAMGO-induced […]GTPgammaS binding after 60 mins by scintillation counting; assay type: functional, cell-based
[7] = biological target: T1, Mu-type opioid receptor; assay: Agonist activity at human mu opioid receptor expressed in CHO cells assessed as stimulation of […]GTPgammaS binding after 60 mins by scintillation counting relative to control; assay type: functional, cell-based
[8] = biological target: T1, Mu-type opioid receptor; assay: Antagonist activity at human mu opioid receptor expressed in CHO cells assessed as inhibition of DAMGO-induced […]GTPgammaS binding after 60 mins by scintillation counting relative to control; assay type: functional, cell-based
[9] = biological target: T3, Kappa-type opioid receptor; assay: Antagonist activity at human kappa opioid receptor expressed in CHO cells assessed as inhibition of U50488-induced […]GTPgammaS binding after 60 mins by scintillation counting; assay type: functional, cell-based
Outline: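 κ antagonism: hKOR-CHO membranes incubated with compound plus 100 nM U50,488.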

[10] = species on record: Homo sapiens; assay: Selectivity index, ratio of inhibition of human delta opioid receptor to inhibition of human mu opioid receptor
[11] = biological target: T3, Kappa-type opioid receptor; assay: Agonist activity at human kappa opioid receptor expressed in CHO cells assessed as stimulation of […]GTPgammaS binding after 60 mins by scintillation counting relative to control; assay type: functional, cell-based
Outline: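 Membranes from CHO cells stably expressing human KOR (15 μg protein per tube) or MOR (7.5 μg protein per tube). Nonspecific binding with 10 μM GTPγS. Filtration, then scintillation counting. Triplicate, at least three experiments.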

[12] = biological target: T3, Kappa-type opioid receptor; assay: Agonist activity at human kappa opioid receptor expressed in CHO cells assessed as stimulation of […]GTPgammaS binding after 60 mins by scintillation counting; assay type: functional, cell-based
[13] = biological target: T2, Delta-type opioid receptor; assay: Displacement of [3H]-naltrindole from human delta opioid receptor expressed in CHO cells at 10 uM after 3 hrs by scintillation counting; assay type: cell-based
[14] = biological target: T1, Mu-type opioid receptor; assay: Agonist activity at human mu opioid receptor expressed in CHO cells assessed as stimulation of […]GTPgammaS binding after 60 mins by scintillation counting; assay type: functional, cell-based

T1 sequence (P35372 whole entry): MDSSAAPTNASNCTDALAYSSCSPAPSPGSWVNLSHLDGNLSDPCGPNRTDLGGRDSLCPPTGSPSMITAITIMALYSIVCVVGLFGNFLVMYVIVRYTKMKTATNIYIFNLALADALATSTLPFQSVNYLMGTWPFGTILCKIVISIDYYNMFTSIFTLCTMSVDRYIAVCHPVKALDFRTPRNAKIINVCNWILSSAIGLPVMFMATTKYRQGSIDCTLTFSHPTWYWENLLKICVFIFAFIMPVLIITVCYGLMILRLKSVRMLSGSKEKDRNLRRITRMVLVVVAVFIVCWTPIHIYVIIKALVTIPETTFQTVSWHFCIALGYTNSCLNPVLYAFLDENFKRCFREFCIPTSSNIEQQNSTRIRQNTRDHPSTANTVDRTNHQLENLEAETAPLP

Compound	Ki [1] [nM]	Ki [2] [nM]	Selectivity ratio [3]	Selectivity ratio [4]	Ki [5] [nM]	IC50 ([6]; read-out: IC50) [nM]	Emax [7] [%]	Imax [8]	Activity [9]	Selectivity ratio [10]	Emax [11] [%]	EC50 [12] [nM]	inhibition [13] [%]	EC50 [14] [nM]	IC50 ([6]; cho)
COc1ccccc1CN(C)c1ccc2c(c1)[C@@]13CCCC[C@H]1[C@@H](C2)N(CC1CCC1)CC3	14	190	14	14	19										
COc1ccc(CN(C)c2ccc3c(c2)[C@@]24CCCC[C@H]2[C@@H](C3)N(CC2CCC2)CC4)cc1	9.5	290	34	34	8.5										
COc1ccccc1CNc1ccc2c(c1)[C@@]13CCCC[C@H]1[C@@H](C2)N(CC1CCC1)CC3	2.7	61	28	28	2.2										
c1ccc(CNc2ccc3c(c2)[C@@]24CCCC[C@H]2[C@@H](C3)N(CC2CC2)CC4)cc1			112	112											
Oc1cccc(CNc2ccc3c(c2)[C@@]24CCCC[C@H]2[C@@H](C3)N(CC2CC2)CC4)c1	0.16	41		260	0.36	3.5	27	79%	inactive	2	98	3.9			
COc1ccc2c3c1O[C@H]1C(=O)CC[C@H]4[C@@H](C2)N(C)CC[C@]314													37		
c1ccc(CNc2ccc3c(c2)[C@@]24CCCC[C@H]2[C@@H](C3)N(CC2CCC2)CC4)cc1				76						2					
Oc1ccc(CNc2ccc3c(c2)[C@@]24CCCC[C@H]2[C@@H](C3)N(CC2CC2)CC4)cc1	0.28	13	44	44	0.27	7.6	19	80%	inactive		100	1.8			
O=[N+]([O-])c1cccc(CNc2ccc3c(c2)[C@@]24CCCC[C@H]2[C@@H](C3)N(CC2CCC2)CC4)c1	0.43	150		350	1.1	6.8	70	49%	inactive	3	140	0.79		1.1	
COc1cccc(CNc2ccc3c(c2)[C@@]24CCCC[C@H]2[C@@H](C3)N(CC2CCC2)CC4)c1	0.69	150		220	3.5	80	39	66%	inactive	5	120	39		3.8	
COc1ccc(CNc2ccc3c(c2)[C@@]24CCCC[C@H]2[C@@H](C3)N(CC2CCC2)CC4)cc1	0.86	260		300	4.5	150	34	55%	inactive	5	120	50		7.8	
CN1CC[C@]23c4c5ccc(NCc6ccccc6O)c4O[C@H]2[C@@H](O)C=C[C@H]3[C@H]1C5					370								27		
Clc1ccc(CNc2ccc3c(c2)[C@@]24CCCC[C@H]2[C@@H](C3)N(CC2CCC2)CC4)cc1	1.7	100		59	4.5					3					
CN(Cc1cccc(O)c1)c1ccc2c(c1)[C@@]13CCCC[C@H]1[C@@H](C2)N(CC1CCC1)CC3	17	170	10	10	23										
COc1cccc(CN(C)c2ccc3c(c2)[C@@]24CCCC[C@H]2[C@@H](C3)N(CC2CCC2)CC4)c1	13	350		27	25					2					
Oc1cccc(CNc2ccc3c(c2)[C@@]24CCCC[C@H]2[C@@H](C3)N(CC2CCC2)CC4)c1	0.32	230		720	1.9	4.8	30	74%		6					
Oc1ccc(CNc2ccc3c(c2)[C@@]24CCCC[C@H]2[C@@H](C3)N(CC2CCC2)CC4)cc1	0.35	120		340	2.3	75	38	56%	inactive	7	130	38		3.6	
COc1ccccc1CNc1ccc2c3c1O[C@H]1[C@@H](O)C=C[C@H]4[C@@H](C2)N(C)CC[C@@]341					220			inactive					22		Not Active
COc1cccc(CNc2ccc3c(c2)[C@@]24CCCC[C@H]2[C@@H](C3)N(CC2CC2)CC4)c1	0.51	110		220	1.5	2	23	77%	inactive	3	130	0.43			
CN(Cc1ccc(Cl)cc1)c1ccc2c(c1)[C@@]13CCCC[C@H]1[C@@H](C2)N(CC1CCC1)CC3	26	730	28	28	27										
CN(Cc1ccc(O)cc1)c1ccc2c(c1)[C@@]13CCCC[C@H]1[C@@H](C2)N(CC1CCC1)CC3	3.2	530	170	170	4.1										
COc1cccc(CNc2ccc3c4c2O[C@H]2[C@@H](O)C=C[C@H]5[C@@H](C3)N(C)CC[C@@]452)c1					500								33		
COc1ccc(CNc2ccc3c(c2)[C@@]24CCCC[C@H]2[C@@H](C3)N(CC2CC2)CC4)cc1				65		10	30	67%	inactive	2	130	5.3		6.8	
COc1ccccc1CNc1ccc2c(c1)[C@@]13CCCC[C@H]1[C@@H](C2)N(CC1CC1)CC3	1.2	160	130	130	1.3										
c1cc2c(cc1CNc1ccc3c(c1)[C@@]14CCCC[C@H]1[C@@H](C3)N(CC1CC1)CC4)OCO2	0.17	20		120	0.53	0.21	18	72%	inactive	3	120	0.077			
c1cc2c(cc1CNc1ccc3c(c1)[C@@]14CCCC[C@H]1[C@@H](C3)N(CC1CCC1)CC4)OCO2	0.34	53		160	1.1	94	39	60%	inactive	3	130	27		3.6	
Oc1ccccc1CNc1ccc2c(c1)[C@@]13CCCC[C@H]1[C@@H](C2)N(CC1CCC1)CC3	1.7	110	65	65	1.7	810	49	32%	inactive		130	47		38	
C[C@@H](NC(=O)[C@@H](N)Cc1ccc(O)cc1)C(=O)NCC(=O)N(C)[C@@H](Cc1ccccc1)C(=O)NCCO								inactive							
CN1CC[C@]23CCCC[C@H]2[C@H]1Cc1ccc(NCc2cccc(O)c2)cc13	0.42	720			10				inactive		140	230		6.5	Not Active
CN1CC[C@]23c4c5ccc(NCc6ccc(O)cc6)c4O[C@H]2[C@@H](O)C=C[C@H]3[C@H]1C5	44			230	560					13			19		
